Assay results: ChEMBL document CHEMBL5154715, “Phenolic Lipids Derived from Cashew Nut Shell Liquid to Treat Metabolic Diseases” (J Med Chem, 2022)
The source made the active and inactive calls. No cut-off for these calls is given here.

Legend:
[1] = test system: Danio rerio; experiment: In vivo agonist activity at human GFP-tagged PPARalpha in transgenic zebrafish assessed as increase in GFP expression in brain at 1.5 uM measured after 14 hrs by microscopy
[2] = test system: Danio rerio; experiment: In vivo agonist activity at human GFP-tagged PPARalpha in transgenic zebrafish assessed as increase in GFP expression in yolk sac at 1.5 uM measured after 14 hrs by microscopy
[3] = test system: Danio rerio; experiment: In vivo agonist activity at human GFP-tagged PPARalpha in transgenic zebrafish assessed as increase in GFP expression in heart at 1.5 uM measured after 14 hrs by microscopy
[4] = test system: Danio rerio; experiment: In vivo agonist activity at human GFP-tagged PPARalpha in transgenic zebrafish assessed as increase in GFP expression in brain at 0.7 uM measured after 14 hrs by microscopy
[5] = biological target: T1, Peroxisome proliferator-activated receptor alpha (Mus musculus) (UniProt P23204); experiment: Agonist activity at human PPARalpha in mouse hepatocytes assessed as induction of Fgf21 mRNA expression at 50 uM incubated for 16 hrs by quantitative real-time PCR analysis; type: cell-based; conditions: Hepatocyte, filed as agonist
T1 sequence (whole entry): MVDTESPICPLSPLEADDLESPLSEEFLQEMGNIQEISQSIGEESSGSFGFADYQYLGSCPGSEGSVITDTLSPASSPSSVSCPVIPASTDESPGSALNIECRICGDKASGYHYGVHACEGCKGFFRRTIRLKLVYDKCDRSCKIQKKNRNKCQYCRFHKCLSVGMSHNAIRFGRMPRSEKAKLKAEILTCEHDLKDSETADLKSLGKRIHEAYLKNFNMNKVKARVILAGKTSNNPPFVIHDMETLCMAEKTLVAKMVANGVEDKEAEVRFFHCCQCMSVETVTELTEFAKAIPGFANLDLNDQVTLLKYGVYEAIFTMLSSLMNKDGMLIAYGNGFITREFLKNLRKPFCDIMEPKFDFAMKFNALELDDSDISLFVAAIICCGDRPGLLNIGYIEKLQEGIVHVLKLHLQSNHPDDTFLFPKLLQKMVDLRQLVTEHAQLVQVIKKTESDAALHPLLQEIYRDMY
Outline: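 Collagenase-perfused mouse primary hepatocytes from WT mice, plated 2 h in attachment medium, overnight in M199 with 5% charcoal-stripped FBS and 1 nM insulin. Treated next day in serum-free M199 with 50 μM compound for 16 h. RNA qPCR (SYBR Green), comparative Ct method.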

[6] = Cmax in C57BL/6 mouse at 40 mg/kg, ip measured upto 24 hrs by LC-MS/MS analysis; type: ADME, organism-based; set-up: dose 40 mg/kg, time < 24 hrs, route ip; conditions: in vivo
Outline: (§1)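 Single IP dose in 5% DMSO/5% Tween-80/90% saline to WT male C57Bl/6 mice, 7–10 months old; n = 4 per time point. Saphenous sampling at 0.08–0.5 h, then terminal trunk blood at 1–6 h. Plasma extracted with methanol plus internal standard and analyzed by LC-MS/MS; mean ± SEM.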

[7] = test system: Danio rerio; experiment: In vivo agonist activity at human GFP-tagged PPARalpha in transgenic zebrafish assessed as increase in GFP expression in brain at 0.5 uM measured after 14 hrs by microscopy
[8] = Terminal half life in C57BL/6 mouse at 40 mg/kg, ip […] by LC-MS/MS analysis; type: ADME, organism-based; conditions: in vivo, read-out: beta t1/2 (converted)
[9] = Tmax in C57BL/6 mouse at 100 mg/kg, po measured upto 24 hrs by LC-MS/MS analysis; conditions: in vivo
[10] = Elimination rate constant in C57BL/6 mouse at 100 mg/kg, po […] by LC-MS/MS analysis; type: ADME, organism-based; conditions: in vivo
[11] = biological target: T2, Peroxisome proliferator-activated receptor gamma (Mus musculus) (UniProt P37238); experiment: Agonist activity at human PPARgamma in mouse 3T3-L1 cells assessed as induction of Adipoq-mRNA expression at 25 uM incubated for 11 days by quantitative real-time PCR analysis; conditions: filed as agonist, time 11.0 day
T2 sequence (whole entry): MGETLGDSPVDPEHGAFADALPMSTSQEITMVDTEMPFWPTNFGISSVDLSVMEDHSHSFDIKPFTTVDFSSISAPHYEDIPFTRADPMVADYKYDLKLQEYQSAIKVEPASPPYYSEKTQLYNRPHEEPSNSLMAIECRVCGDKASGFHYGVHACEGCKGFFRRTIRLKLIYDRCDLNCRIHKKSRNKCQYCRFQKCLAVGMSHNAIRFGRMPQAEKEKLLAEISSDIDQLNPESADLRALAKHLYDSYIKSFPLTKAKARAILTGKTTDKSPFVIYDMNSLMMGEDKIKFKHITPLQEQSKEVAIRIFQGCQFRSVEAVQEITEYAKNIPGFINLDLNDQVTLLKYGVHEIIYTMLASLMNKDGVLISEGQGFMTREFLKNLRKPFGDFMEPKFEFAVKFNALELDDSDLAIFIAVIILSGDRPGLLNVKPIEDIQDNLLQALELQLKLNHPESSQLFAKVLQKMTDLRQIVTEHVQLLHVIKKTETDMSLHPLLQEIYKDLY

[12] = test system: Danio rerio; experiment: In vivo agonist activity at human GFP-tagged PPARalpha in transgenic zebrafish assessed as increase in GFP expression in yolk sac at 0.5 uM measured after 14 hrs by microscopy
[13] = test system: Danio rerio; experiment: In vivo agonist activity at human GFP-tagged PPARalpha in transgenic zebrafish assessed as increase in GFP expression in muscle at 0.5 uM measured after 14 hrs by microscopy
[14] = Cmax in C57BL/6 mouse at 100 mg/kg, po measured upto 24 hrs by LC-MS/MS analysis; type: ADME, organism-based; set-up: time < 24 hrs, dose 100 mg/kg, route po; conditions: in vivo
Outline: (§2)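 Single oral dose given in peanut butter pellets to WT male C57Bl/6 mice acclimated 7 days to drug-free pellets; n = 4 per time point. Saphenous blood at 0.25–2 h, terminal collection at 4–38 h. Plasma extracted with methanol containing internal standard, LC-MS/MS with negative-ion ESI MRM. Parameters reported as mean ± SEM; Frel is oral vs IP.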

[15] = Elimination rate constant in C57BL/6 mouse at 40 mg/kg, ip measured upto 24 hrs by LC-MS/MS analysis; type: ADME, organism-based; conditions: in vivo
Outline: as §1

[16] = Apparent oral clearance in C57BL/6 mouse at 100 mg/kg, po measured upto 24 hrs by LC-MS/MS analysis; type: ADME, organism-based; conditions: in vivo
Outline: as §2

[17] = AUC (0 to infinity) in C57BL/6 mouse at 100 mg/kg, po […] by LC-MS/MS analysis; type: ADME, organism-based; set-up: dose 100 mg/kg, route po; conditions: in vivo
[18] = Apparent oral clearance in C57BL/6 mouse at 40 mg/kg, ip […] by LC-MS/MS analysis; type: ADME, organism-based; conditions: in vivo
[19] = Terminal half life in C57BL/6 mouse at 100 mg/kg, po measured upto 24 hrs by LC-MS/MS analysis; type: ADME, organism-based; conditions: in vivo, read-out: beta t1/2 (converted)
Outline: as §2

[20] = AUC (0 to infinity) in C57BL/6 mouse at 40 mg/kg, ip measured upto 24 hrs by LC-MS/MS analysis; type: ADME, organism-based; set-up: time < 24 hrs, dose 40 mg/kg, route ip; conditions: in vivo
Outline: as §1

For `CCCCCCCCCCCCCCCc1cccc(OC(C)=O)c1C(=O)O`, the Activity [1] was “Active”, the Activity [2] was “Active” and the Activity [3] was “Active”.

In the case of `CCCCCC/C=C\CCCCCCCc1cccc(OC(C)(C)C(=O)O)c1`, the Activity [4] is reported as “Active” and the Activity [5] is reported as “Active”.

In the case of `CCCCCCCCCCCCCCCc1cccc(OC(C)(C)C(=O)O)c1`, the Cmax [6] is reported as 102 µg/mL, the Activity [7] is reported as “Active” and the half-life [8] is reported as 4 h. The Tmax [9] was 4 h, the k el [10] was 8.28e-05 s⁻¹ and the Activity [11] was “Active”. For the same molecule, the Activity [12] was “Active”, the Activity [13] was “Active” and the Cmax [14] was 76 µg/mL. The k el at 24 h [15] was 4.83e-05 s⁻¹, the CL/F [16] was 2.3 mL/min/kg and the AUC(0-inf) [17] was 717 µg·h/mL. For the same molecule, the Activity [5] was “Active”, the CL/F [18] was 0.89 mL/min/kg and the half-life [19] was 2.3 h. For the same molecule, the AUC(0-inf) [20] was 748 µg·h/mL.
